# Source: PubChem BioAssay AID504354 (Broad Institute, 2011)
# Unmarked numbers belong to inactive results.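 The calls were made as follows: active = curve reaches 10% of the strong reference activator's caspase signal at or below the top valid tested dose; inactive = signal moves in the opposite direction, or the rest.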
# Test: apoptosis induction in non-primed human MEWO line – cell-based, luminescence, dry powder, set 2, counter-screen for A1 inhibitor project, dose response (AID 504354)
# Settings: MEWO cells (unprimed), caspase-Glo luminescence, 3 h; at 16 µM; stronger effect = higher value
# Summary of the method: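 Doses: Compound delivered into wells by pin transfer | Assay system: Unprimed A1-expressing MEWO cells | Amount: 2500 cells/well | Schedule: 3 h 37 °C compound exposure, 1 h room-temperature reagent incubation | Measured by: CaspaseGlo luminescence | Measure: Caspase activity from luminescent signal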
compound,measurement,value
C/C1=C/C(=O)O[C@@H]2C[C@@H](CC[C@H](C)/C=C\CC1)O[C@@](O)(C1CSC(=O)N1)C2 (stereo partly specified),caspase activation,2.23%
